In general, IC50 refers to the concentration that inhibits the measured activity by half. In general, inhibition in vivo refers to the percentage by which the read-out fell short of the control. In general, clearance refers to the rate of elimination divided by the concentration. By half-life is commonly meant the time needed for the level to fall by half in the phase considered. By bioavailability is commonly meant the share of a dose that reaches the circulation, judged against a reference dose that is usually intravenous. Usually ED50 stands for the dose at which the effect has come halfway, by size or by number of responders.

Active and inactive are the calls of the source. A value given as a limit tells only on which side of the number the result lay.

The source of these data is ChEMBL document CHEMBL1139985, “Discovery of (S)-2-((S)-2-(3,5-difluorophenyl)-2-hydroxyacetamido)-N-((S,Z)-3-methyl-4-oxo-4,5-dihydro-3H-benzo[d][1,2]diazepin-5-yl)propanamide (BMS-433796): a gamma-secretase inhibitor with Abeta lowering activity in a transgenic mouse model of Alzheimer's disease” (Bioorg Med Chem Lett, 2007).

One data set concerns the target Gamma-secretase. Briefly: Inhibition of gamma secretase assessed as reduction of amyloid beta level in H4 cells. It is filed as cell-based, Homo sapiens. A digest of the protocol:
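H4 cells; Aβ40 lowering measured in a cell-based assay; IC50 values are means of two experiments, 16 data points each, intra-assay variance <10%.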

Data set [1] deals with Mus musculus. In words: Inhibition of beta amyloid peptide in Tg2576 mouse brain at 30 umol/kg, po after 3 hrs. The class given is functional. A digest of the protocol: (§1)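 Tg2576 mice, single oral dose of 30 µmol/kg; brain and plasma sampled 3 h after dosing for Aβ (% inhibition) and compound levels; n = 7-10; means ± SEM.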
Data set [2] deals with Mus musculus. In words: Inhibition of beta amyloid peptide in Tg2576 mouse plasma at 30 umol/kg, po after 3 hrs. The class given is functional. Put shortly:
as §1

A short description of data set [3]: Drug level in Tg2576 mouse plasma at 30 umol/kg, po after 3 hrs. It is filed as ADME, organism-based. Particulars: read-out: Drug uptake. Put shortly: as §1
Data set [4] in a line: Drug level in Tg2576 mouse brain at 30 umol/kg, po after 3 hrs. It is filed as ADME, organism-based. Particulars: read-out: Drug uptake. Put shortly: as §1
A short description of data set [5]: Clearance in Sprague-Dawley rat at 2.3 umol/kg, iv. The class given is ADME, organism-based. Particulars: in vivo.
For the next data set, the species on record is Homo sapiens. In words: Ratio of IC50 for Notch processing to IC50 for amyloid beta processing.
Data set [6] is described as follows: Terminal half life in Sprague-Dawley rat at 2.3 umol/kg, iv. It is filed as ADME, organism-based. To be noted: in vivo.
Data set [7] is filed under the species Mus musculus. Briefly: Reduction of beta amyloid peptide in Tg2576 mouse brain after 12 hrs. The class given is functional, organism-based.
Data set [8] deals with Mus musculus. In words: Inhibition of beta amyloid peptide in Tg2576 mouse brain at 4 umol/kg, po qd after 1 day. Also on record: scale not given: the % may be the effect or the level left. It is filed as functional. A digest of the protocol: (§2)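 Tg2576 mice dosed orally at 4 or 30 µmol/kg, once daily for 1 or 14 days or twice daily (30 µmol/kg); brain Aβ inhibition measured.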

A short description of data set [9]: Oral bioavailability in Sprague-Dawley rat at 35 umol/kg. It is filed as ADME, organism-based. To be noted: in vivo. A digest of the protocol: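 Rats dosed orally with a PEG-400 suspension at 35 µmol/kg; bioavailability from plasma exposure.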
In data set [10] the test system is Mus musculus. Briefly: Toxicity in Tg2576 mouse at 30 umol/kg, po bid after 10 days. Particulars: in vivo, 240 h. The class given is organism-based. A digest of the protocol: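 Tg2576 mice dosed orally at 30 µmol/kg twice daily; clinical signs, body weight and mortality monitored; intestinal histopathology assessed.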
Data set [11] can be described thus: Inhibition of human Cytochrome P450. The class given is ADME. Put shortly: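 Inhibition of human CYPs measured in vitro as IC50.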
Data set [12] is filed under the species Mus musculus. Briefly: Increase in beta amyloid peptide in Tg2576 mouse plasma after 24 hrs. It is filed as functional.
The test system of data set [13] is Mus musculus. Briefly: Inhibition of beta amyloid peptide in po dosed Tg2576 mouse brain after 3 hrs. It is filed as functional, organism-based. A digest of the protocol: (§3)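 Tg2576 mice dosed orally; brain and plasma Aβ measured 3 h after dosing; ED50 derived from dose-dependent Aβ reduction.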
The test system of data set [14] is Mus musculus. In words: Inhibition of beta amyloid peptide in Tg2576 mouse brain at 4 umol/kg, po qd after 14 days. The class given is functional. Also on record: scale not given: the % may be the effect or the level left. Put shortly: as §2
Data set [15] deals with Mus musculus. In words: Inhibition of beta amyloid peptide in Tg2576 mouse brain at 30 umol/kg, po qd after 1 day. The class given is functional. On the set-up: scale not given: the % may be the effect or the level left. A digest of the protocol:
as §2

The species named for data set [16] is Mus musculus. In words: Reduction of beta amyloid peptide in Tg2576 mouse plasma after 12 hrs. The class given is functional, organism-based.
Data set [17] has as its system Mus musculus. Briefly: Inhibition of beta amyloid peptide in Tg2576 mouse brain at 30 umol/kg, po, qd after 14 days. The class given is functional. Also on record: scale not given: the % may be the effect or the level left. Put shortly:
as §2

Data set [18] deals with Mus musculus. Briefly: Inhibition of beta amyloid peptide in Tg2576 mouse brain at 30 umol/kg, po bid after 14 days. The class given is functional. Also on record: scale not given: the % may be the effect or the level left. A digest of the protocol:
as §2

Data set [19] relates to Mus musculus. In words: Inhibition of beta amyloid peptide in po dosed Tg2576 mouse plasma after 3 hrs. It is filed as functional. A digest of the protocol:
as §3

Regarding `C[C@H](NC(=O)CC1CCCCC1)C(=O)NC1C(=O)N(C)N=Cc2ccccc21` (some centres undefined), the IC50 at Gamma-secretase stood at 43 nM.

`CC(C)C[C@H](NC(=O)Cc1ccsc1)C(=O)NC1C(=O)N(C)N=Cc2ccccc21` (some centres undefined): the half-maximal inhibitory concentration (IC50) at Gamma-secretase was 0.7 nM.

For `C[C@H](NC(=O)Cc1cc(F)cc(F)c1)C(=O)NC1C(=O)N(C)N=Cc2ccccc21` (some centres undefined), the inhibition in vivo at 30 µmol/kg worked out at 54% with Mus musculus [1] and 75% in the data set on Mus musculus [2]. Moreover, the 50% inhibitory concentration (IC50) on Gamma-secretase came to 6 nM. For the same compound, the concentration at 3 h in data set [3] turned out to be 199 nM; in data set [4], 12 nM.

Take `CC(C)C[C@H](NC(=O)Cc1cccs1)C(=O)NC1C(=O)N(C)N=Cc2ccccc21` (some centres undefined): the IC50 at Gamma-secretase turned out to be 1.9 nM.

Regarding `CC(C)C[C@H](NC(=O)CC1CCCCC1)C(=O)NC1C(=O)N(C)N=Cc2ccccc21` (some centres undefined), the concentration for half-maximal inhibition (IC50) on Gamma-secretase was found to be 14 nM.

For `CC(C)C[C@H](NC(=O)[C@@H](O)c1ccccc1)C(=O)NC1C(=O)N(C)N=Cc2ccccc21` (some centres undefined), at Gamma-secretase, the 50% inhibitory concentration (IC50) was determined as 0.4 nM.

For the compound `C[C@H](NC(=O)Cc1cccnc1)C(=O)NC1C(=O)N(C)N=Cc2ccccc21` (some centres undefined), the IC50 at Gamma-secretase amounted to 162 nM.

In the case of `C[C@H](NC(=O)Cc1ccsc1)C(=O)NC1C(=O)N(C)N=Cc2ccccc21` (some centres undefined), at Gamma-secretase, the IC50 was found to be 1 nM.

As for `C[C@H](NC(=O)Cc1cccc(Cl)c1)C(=O)NC1C(=O)N(C)N=Cc2ccccc21` (some centres undefined), the IC50 at Gamma-secretase was 10 nM.

For `CC(C)C[C@H](NC(=O)Cc1cc(F)cc(F)c1)C(=O)NC1C(=O)N(C)N=Cc2ccccc21` (some centres undefined), on Gamma-secretase, the IC50 amounted to 0.5 nM.

For the compound `C[C@H](NC(=O)[C@@H](O)c1cc(F)cc(F)c1)C(=O)N[C@@H]1C(=O)N(C)N=Cc2ccccc21`, the clearance in data set [5] came out at 5.2 mL/min/kg. The Ratio IC50 in the data set listed under Homo sapiens was determined as 0.5. In addition, the half-life in data set [6] is 4.6 h. Besides, the result in the data set listed under Mus musculus [7], in the data set with Mus musculus [13] and in the data set listed under Mus musculus [16] was Active. Further, the inhibition in vivo at 30 µmol/kg came out at 90% in the data set with Mus musculus [1] and 88% with Mus musculus [2]. In addition, the Activity in the data set with Mus musculus [8] is 25%; in the data set with Mus musculus [10], “Toxic”; in the data set listed under Mus musculus [12] it was 60%; in the data set with Mus musculus [14], 38%; with Mus musculus [15], 83%; with Mus musculus [17], 89%. This compound also registered an Activity in the data set on Mus musculus [18] of 98%. The same compound returned a bioavailability in data set [9] of 31%. Further, the IC50 in data set [11] was more than 100000 nM; at Gamma-secretase, 0.3 nM. Further, the concentration at 3 h amounted to 1960 nM in data set [3] and 133 nM in data set [4].

As to `CC(C)C[C@H](NC(=O)Cc1ccccc1F)C(=O)NC1C(=O)N(C)N=Cc2ccccc21` (some centres undefined), the IC50 at Gamma-secretase worked out at 22 nM.

Take `CC1=NN(C)C(=O)C(NC(=O)[C@H](C)NC(=O)Cc2ccoc2)c2ccccc21` (some centres undefined): the IC50 on Gamma-secretase worked out at 2 nM.

For the compound `CC(C)C[C@H](NC(=O)Cc1cccc(F)c1)C(=O)NC1C(=O)N(C)N=Cc2ccccc21` (some centres undefined), the 50% inhibitory concentration (IC50) on Gamma-secretase came out at 2 nM.

Take `C[C@H](NC(=O)Cc1ccc(F)cc1)C(=O)NC1C(=O)N(C)N=Cc2ccccc21` (some centres undefined): the IC50 on Gamma-secretase came out at 59 nM.

Consider `C[C@H](NC(=O)[C@@H](O)c1cc(F)cc(F)c1)C(=O)NC1C(=O)N(C)N=Cc2ccccc21` (some centres undefined), for which the IC50 on Gamma-secretase amounted to 0.2 nM.

In turn, `C[C@H](NC(=O)[C@@H](O)c1cc(F)cc(F)c1)C(=O)N[C@H]1C(=O)N(C)N=Cc2ccccc21` gave an inhibition in vivo at 30 µmol/kg in the data set with Mus musculus [1] of 29%. Moreover, the concentration for half-maximal inhibition (IC50) at Gamma-secretase came out at 30 nM. The values for the concentration at 3 h in data set [3] and in data set [4] were 546 nM and 72 nM, respectively.

Regarding `CC1=NN(C)C(=O)C(NC(=O)[C@H](C)NC(=O)Cc2cc(F)cc(F)c2)c2ccccc21` (some centres undefined), the IC50 at Gamma-secretase stood at 1.3 nM.

With `C[C@H](NC(=O)Cc1cccs1)C(=O)NC1C(=O)N(C)N=Cc2ccccc21` (some centres undefined), the IC50 on Gamma-secretase worked out at 3 nM.

As for `C[C@H](NC(=O)Cc1ccco1)C(=O)NC1C(=O)N(C)N=Cc2ccccc21` (some centres undefined), on Gamma-secretase, the IC50 is 24 nM.

Regarding `C[C@H](NC(=O)C(=O)c1cc(F)cc(F)c1)C(=O)NC1C(=O)N(C)N=Cc2ccccc21` (some centres undefined), the inhibition in vivo at 30 µmol/kg with Mus musculus [1] was found to be 92%; in the data set on Mus musculus [2], 98%. On Gamma-secretase, the IC50 came to 1 nM. In addition, the concentration at 3 h amounted to 2090 nM in data set [3] and 280 nM in data set [4].

Turning to `CC(C)C[C@H](NC(=O)[C@H](O)c1ccccc1)C(=O)NC1C(=O)N(C)N=Cc2ccccc21` (some centres undefined), at Gamma-secretase, the 50% inhibitory concentration (IC50) worked out at 56 nM.

`CC(C)N1N=Cc2ccccc2C(NC(=O)[C@H](C)NC(=O)Cc2cc(F)cc(F)c2)C1=O` (some centres undefined): on Gamma-secretase, the IC50 was determined as 4 nM.

For `C[C@H](NC(=O)Cc1cc(F)cc(F)c1)C(=O)NC1C(=O)N(C)NCc2ccccc21` (some centres undefined), the values for the inhibition in vivo at 30 µmol/kg in the data set on Mus musculus [1] and with Mus musculus [2] were 51% and 80%, respectively. The compound also displayed an ED50 in the data set with Mus musculus [19] of 5 µmol/kg. Besides, the IC50 on Gamma-secretase was determined as 9 nM. Also, the figures for the concentration at 3 h in data set [3] and in data set [4] were 205 nM and 6 nM, respectively.

For `C[C@H](NC(=O)Cc1cccc(F)c1)C(=O)NC1C(=O)N(C)N=Cc2ccccc21` (some centres undefined), on Gamma-secretase, the IC50 turned out to be 8 nM.

As to `C[C@H](NC(=O)[C@H](O)c1cc(F)cc(F)c1)C(=O)N[C@H]1C(=O)N(C)N=Cc2ccccc21`, the IC50 at Gamma-secretase was 750 nM.

As to `CC(C)C[C@H](NC(=O)Cc1ccc(F)cc1)C(=O)NC1C(=O)N(C)N=Cc2ccccc21` (some centres undefined), at Gamma-secretase, the IC50 is 14 nM.

For `C[C@H](NC(=O)Cc1ccc2ccccc2c1)C(=O)NC1C(=O)N(C)N=Cc2ccccc21` (some centres undefined), the IC50 on Gamma-secretase is 269 nM.

`C[C@H](NC(=O)[C@H](O)c1cc(F)cc(F)c1)C(=O)N[C@@H]1C(=O)N(C)N=Cc2ccccc21`: the inhibition in vivo at 30 µmol/kg was determined as 91% in the data set with Mus musculus [1] and 86% in the data set with Mus musculus [2]. Also, the result in the data set with Mus musculus [13] was Active. In addition, the IC50 at Gamma-secretase turned out to be 10 nM. The concentration at 3 h in data set [3] turned out to be 2750 nM; in [4], 202 nM.
